For data set [1], the system named is Mus musculus. As to the kind of experiment: Analgesic activity in Swiss mouse at 100 umol/kg, po after 30 mins by hot plate test. In kind it is functional. The gist of the method:
(§1)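 Swiss mice (20–30 g) given 100 µmol/kg orally and placed on a hot plate at 55 ± 1 °C. Latency to fore- or hind-paw licking or jumping recorded 30, 60, 90 and 120 min after dosing. Baseline is the mean reaction time at 30 and 60 min before dosing. n = 6–8. ANOVA with Dunnett test vs control.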

Data set [2] concerns Mus musculus. The experiment in a line: Analgesic activity in Swiss mouse at 100 umol/kg, po after 60 mins by hot plate test. In kind it is functional. The procedure, abridged: as §1
Data set [3] has as its system Mus musculus. As to the kind of experiment: Analgesic activity in Swiss mouse at 100 umol/kg, po after 90 mins by hot plate test. It counts as functional. The gist of the method: as §1
The subject of data set [4] is Mus musculus. As to the kind of experiment: Analgesic activity in Swiss mouse at 100 umol/kg, po after 120 mins by hot plate test. In kind it is functional. The gist of the method:
as §1

Data set [5] has as its system Mus musculus. As to the kind of experiment: Antihyperalgesic activity in Swiss mouse assessed as inhibition of formalin-induced nociception at 100 umol/kg, po administered 40 mins before formalin challenge measured after 15 to 30 mins. In kind it is functional, organism-based. The gist of the method:
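Swiss mice given 100 µmol/kg p.o. (vehicle arabic gum) 40 min before 20 µL of 2% formalin in 0.9% saline s.c. into the right hind paw. Licking/biting time recorded 0–5 min (neurogenic phase) and 15–30 min (inflammatory phase). n = 6. Mean ± S.E.M. ANOVA with Dunnett test vs control.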

Data set [6] relates to Mus musculus. The experiment in a line: Hypothermic activity in Swiss mouse assessed as decrease in rectal body temperature at 100 umol/kg, po after 1 hr at room temperature. In kind it is organism-based. Particulars: in vivo. The gist of the method: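 Swiss mice with normal rectal temperature (37.0–38.0 °C) were acclimatized 1 h at 25 °C room temperature, and baseline rectal temperature was taken. Animals were then dosed orally at 100 µmol/kg, and rectal temperature was re-measured 1 h later; change from baseline reported, n = 8, mean ± S.E.M., Dunnett versus control.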

The test system of data set [7] is Mus musculus. As to the kind of experiment: Hepatotoxicity in Swiss mouse assessed as changes in morphology of liver parenchyma at 100 umol/kg, po for five days after 24 hrs of last dose. The conditions noted are these: in vivo. In kind it is toxicity, organism-based. The procedure, abridged: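 Swiss mice given 100 µmol/kg p.o. daily for 5 days; controls received vehicle. After blood collection 24 h post last dose, animals were killed with CO₂; ten liver samples per animal (two each from left, right, left middle, right middle and caudate lobes) fixed in 10% neutral buffered formalin, H&E stained, examined at 100× and 400× for necrosis or degeneration.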

The test system of data set [8] is Mus musculus. The experiment in a line: Analgesic activity in Swiss mouse assessed as inhibition of acetic acid-induced abdominal writhings at 100 umol/kg, po administered 60 mins before acetic acid challenge relative to control. On the set-up: scale not given: the % may be the effect or the level left.
In data set [9] the test system is Mus musculus. The experiment in a line: Antihyperalgesic activity in Swiss mouse assessed as inhibition of formalin-induced nociception at 100 umol/kg, po administered 40 mins before formalin challenge measured after 0 to 5 mins. In kind it is functional, organism-based.
Data set [10] concerns Mus musculus. The experiment in a line: Analgesic activity in po dosed Swiss mouse assessed as inhibition of acetic acid-induced abdominal writhings administered 60 mins before acetic acid challenge measured for 25 mins. It counts as functional. The conditions noted are these: Abdomen. The gist of the method: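 Swiss mice (20–30 g). Oral dosing before i.p. 0.6% (v/v) acetic acid, 0.1 mL/10 g. Writhes (abdominal contraction, pelvic rotation, hind-limb extension) counted for 20 min starting 5 min after injection. Result expressed as % inhibition vs vehicle controls. Screening at 100 µmol/kg p.o.; dose-response at 100, 30, 10 and 3 µmol/kg with ID50 by linear regression. n = 8.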

Data set [11] relates to Mus musculus. As to the kind of experiment: Hepatotoxicity in Swiss mouse assessed as increase in serum gamma-glutamyl transferase at 100 umol/kg, po for five days after 24 hrs of last dose. It counts as toxicity, organism-based. The conditions noted are these: in vivo. The procedure, abridged: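 Swiss mice received 100 µmol/kg p.o. daily for five days (n = 6; vehicle n = 5). 24 h after the last dose, blood was drawn under ethyl ether anaesthesia, and serum was separated at 3000 × g for 15 min and kept at 4 °C. gGT was assayed by a kinetic kit method, in U/L. ANOVA with Dunnett test.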

Data set [12] concerns Mus musculus. As to the kind of experiment: Analgesic activity in Swiss mouse at 15 umol/kg, ip after 30 mins by hot plate test. It counts as functional. The gist of the method: (§2)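 Hot-plate reference arm in Swiss mice: morphine 15 µmol/kg i.p. Animals placed on a plate at 55 ± 1 °C. Paw-licking or jumping latency read 30, 60, 90 and 120 min after treatment. Baseline is the mean of readings at 30 and 60 min before treatment. n = 8.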
Background: In hot-plate and tail-flick tests a longer latency is read as antinociception.

Data set [13] has as its system Mus musculus. The experiment in a line: Analgesic activity in Swiss mouse at 15 umol/kg, ip after 60 mins by hot plate test. In kind it is functional. The gist of the method:
as §2

Data set [14] relates to Mus musculus. The experiment in a line: Analgesic activity in Swiss mouse at 15 umol/kg, ip after 90 mins by hot plate test. In kind it is functional. The procedure, abridged:
as §2

In data set [15] the test system is Mus musculus. As to the kind of experiment: Analgesic activity in Swiss mouse at 15 umol/kg, ip after 120 mins by hot plate test. It counts as functional. The gist of the method:
as §2

Activity calls are given as the source filed them. The calls are words filed in the database; no cut-off is given here.

Take `CC(=O)Nc1ccc(O)cc1` [ACETAMINOPHEN]: the Activity with Mus musculus [1] was 51.8%; with Mus musculus [2], 60.6%; in the data set with Mus musculus [3], 54.6%; in the data set with Mus musculus [4], 54.6%; in the data set on Mus musculus [6] it was -1.1 °C; in the data set on Mus musculus [7], “Toxic”. Also, the Activity with Mus musculus [8] is recorded as 34%. The result with Mus musculus [5] was inactive.
As for `CC(=O)Nc1ccc(S(=O)(=O)N2CCNCC2)cc1`, the Activity in the data set on Mus musculus [1] stood at 23.5%; in the data set with Mus musculus [2] it was 7.2%; in the data set on Mus musculus [3], 37.1%; in the data set with Mus musculus [4], 0%; in the data set on Mus musculus [6] it was 0.2 °C; in the data set with Mus musculus [8] it was 61.1%. Moreover, in the data set with Mus musculus [5], the result was inactive.
For the molecule `CCNS(=O)(=O)c1ccc(NC(C)=O)cc1`, the Activity was found to be 23% in the data set with Mus musculus [1]; 6% with Mus musculus [2]; 32.8% in the data set on Mus musculus [3]; 24.2% in the data set on Mus musculus [4]; 0.2 °C with Mus musculus [6]; 48.6% in the data set on Mus musculus [8]. In addition, the outcome in the data set with Mus musculus [9] and in the data set on Mus musculus [5] was inactive.
For `CC(=O)Nc1ccc(S(=O)(=O)N2CCN(C)CC2)cc1`, the Activity result is “Dose-dependent effect” in the data set with Mus musculus [10]; 57.5% with Mus musculus [1]; 47.9% in the data set with Mus musculus [2]; 19.6% in the data set with Mus musculus [3]; 21.3% in the data set with Mus musculus [4]; -1.8 °C in the data set on Mus musculus [6]. The Activity result is on record as “Non-toxic” in the data set with Mus musculus [11], “Non-toxic” in the data set with Mus musculus [7] and 75% in the data set with Mus musculus [8]. For the same molecule, the outcome in the data set with Mus musculus [9] and in the data set with Mus musculus [5] was inactive.
As for `CCN(CC)S(=O)(=O)c1ccc(NC(C)=O)cc1`, the Activity in the data set on Mus musculus [1] was 2.4%; in the data set on Mus musculus [2], 0%; with Mus musculus [3] it was 0%; with Mus musculus [4] it was 0%; with Mus musculus [6], -1.8 °C; in the data set with Mus musculus [8] it was 45.8%. For the same molecule, in the data set with Mus musculus [5], the outcome was Active.
As for `CN1CC[C@]23c4c5ccc(O)c4O[C@H]2[C@@H](O)C=C[C@H]3[C@H]1C5` [MORPHINE], the Activity in the data set with Mus musculus [12] worked out at 78.9%; in the data set on Mus musculus [13] it was 74.7%; with Mus musculus [14], 57.8%; in the data set on Mus musculus [15] it was 32.1%.
`CC(=O)Nc1ccc(S(=O)(=O)N2CCOCC2)cc1`: the Activity in the data set on Mus musculus [1] is 22%; with Mus musculus [2], 23.3%; in the data set with Mus musculus [3] it was 20.7%; with Mus musculus [4] it was 8%; with Mus musculus [6] it was -1.4 °C; in the data set on Mus musculus [8] it was 43.2%. The result with Mus musculus [5] was inactive.
With `CC(=O)Nc1ccc(S(=O)(=O)N2CCCCC2)cc1`, the Activity with Mus musculus [1] is 26.5%; in the data set on Mus musculus [2] it was 14.3%; in the data set on Mus musculus [3], 18.2%; in the data set with Mus musculus [4] it was 30.7%; with Mus musculus [6], -0.8 °C; in the data set on Mus musculus [8], 29.6%. The result in the data set on Mus musculus [5] was Active.
`CC(=O)Nc1ccc(S(=O)(=O)N2CCSCC2)cc1`: the Activity in the data set with Mus musculus [1] is 25%; in the data set on Mus musculus [2], 28.6%; with Mus musculus [3], 48.3%; with Mus musculus [4], 65.1%; with Mus musculus [6] it was -0.7 °C; in the data set on Mus musculus [8] it was 44%. Also, the outcome in the data set with Mus musculus [9] and in the data set with Mus musculus [5] was inactive.

Values taken from ChEMBL document CHEMBL1153756, “Synthesis and pharmacological evaluation of N-phenyl-acetamide sulfonamides designed as novel non-hepatotoxic analgesic candidates” (Eur J Med Chem, 2009).
